These results are taken from paper PMC4356685 (International Journal of Nanomedicine, 2015).

Data set [1] concerns 4T1 cells. Nature of the data set: In vitro cytotoxicity, WST-8 assay. Format: cell-based, mouse. The note with it: 48 hours, WST-8, n=5. On the technique in general: Tetrazolium dyes change colour on reduction, which living cells bring about.
Data set [2] can be described thus: Pharmacokinetic studies in rats. Format: in vivo, Sprague Dawley (SD) rats. Summed up: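 Female SD rats (200±20 g), three per group, received a single tail-vein injection in 0.9% saline (10 mg/kg drug-equivalent). Retro-orbital blood was taken at 5, 15 and 30 min and at 1, 1.5, 2, 4, 7, 10 and 24 h into heparinized tubes. Plasma was stored at −20°C, extracted, redissolved in acetonitrile, filtered and quantified by HPLC against spiked-plasma standard curves. Parameters came from a two-compartment model fit.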

The test system of data set [3] is 4T1 murine breast tumors. As to the kind of experiment: In vivo anticancer efficacy. As to conditions: 4T1 tumor-bearing BALB/c mice, PTX 10 mg/kg i.v. at days 10, 13, 16, 19. An outline of the steps: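 Female BALB/c mice (4–6 weeks old) were inoculated subcutaneously in the left back, under anesthesia, with ~5×10^5 4T1 cells in PBS. Dosing began at a tumor volume of about 50–100 mm3: 10 mg/kg drug-equivalent by tail-vein injection on days 10, 13, 16 and 19 after inoculation, with a normal-saline control. Tumors (V = L×W²/2) and body weight were measured every 2 days until day 23. Survival was followed until death from tumor growth or treatment.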

Data set [4] can be described thus: Toxicity in tumor-bearing mice. Format: in vivo. As to conditions: PTX 10 mg/kg i.v. in 4T1 tumor-bearing BALB/c mice.
The mark [5] stands for this setting: Sprague-Dawley, rat, plasma, iv, 10 mg/kg.
[6] abbreviates: rats, i.v. tail vein, 10 mg/kg of PTX, two-compartment model.

Molecules are shown by their SMILES.

One may read the AUC(0-inf) as the area under the concentration-time curve extrapolated to infinity. A low value points to low exposure. In general, AUC(0-t) refers to the area under the concentration-time curve up to a stated or last time point. The clearance is a measure of how efficiently the substance is removed, as volume per time. Lower therefore signals inefficient removal. As for `CC(=O)O[C@H]1C(=O)[C@@]2(C)[C@H]([C@H](OC(=O)c3ccccc3)[C@]3(O)C[C@H](OC(=O)[C@H](O)[C@@H](NC(=O)c4ccccc4)c4ccccc4)C(C)=C1C3(C)C)[C@]1(OC(C)=O)CO[C@@H]1C[C@@H]2O` [Free PTX, paclitaxel], the “cytotoxicity (cell viability) compared with other formulations” value in data set [1] was “stronger inhibition effects compared to the PEGylated nanoparticles”. For the same compound, in data set [2] (setting [5]), the AUC(0-inf) was 49200 ± 16900 ng·h/mL, the AUC(0-t) stood at 46600 ± 16800 ng·h/mL, the clearance is 8.5 mL/min/kg and the k el was 0.000511 s⁻¹. Moreover, in data set [2] (setting [6]), the “K12 (transfer rate constant from central to periphery compartment)” value amounted to 0.45 ± 0.33 h⁻¹, the “K21 (transfer rate constant from periphery to central compartment)” value was determined as 0.55 ± 0.24 h⁻¹, the “V1 (volume of central compartment)” value was determined as 0.28 ± 0.02 L/kg and the “V2 (volume of periphery compartment)” value worked out at 0.21 ± 0.12 L/kg. Moreover, in data set [3], the median survival time came out at 31 days. In addition, the tumor inhibition rate in data set [3] (n=8) is listed as 32.5%. Besides, the “acute toxicity / deaths after intravenous injection” value in data set [4] is “some deaths were observed a few minutes after the injection”.
